{
  "source": "ChEMBL document CHEMBL5257120",
  "about": "(Bioorg Med Chem, 2023)",
  "key": {"[1]": {"assay": "Toxicity in Swiss albino mouse assessed as RBC level at 1000 mg/kg, po administered for 7 days (reference value: 7.13 +/- 0.40 million/mm3)", "format": "organism-based, Erythrocyte", "details": "in vivo, 168 h, time 7 day", "summary_of_the_method": "(§1)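 Single acute oral dose (5, 50, 300 or 1000 mg/kg) given to Swiss albino mice, n = 6, with 7-day observation. At the end, haematological and serum biochemical parameters were measured. Compared with untreated controls; mean ± SE, ANOVA, p < 0.05.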"}, "K562": {"system": "K562", "assay": "Cytotoxicity against human K562 cells incubated for 72 hrs by Sulphorhodamine assay", "format": "functional, cell-based", "details": "K562, 72 h"}, "[2]": {"assay": "Toxicity in Swiss albino mouse assessed as change in relative brain weight at 5 to 1000 mg/kg, po administered for 7 days", "format": "organism-based", "details": "in vivo, 168 h, dose 5-1000 mg/kg, time 7 day"}, "[3]": {"assay": "Hepatotoxicity in Swiss albino mouse assessed as SGOT level at 300 mg/kg, po administered for 7 days (reference value: 31.51 +/- 6.31 U/L)", "format": "toxicity, organism-based", "details": "in vivo, 168 h, time 7 day", "summary_of_the_method": "as §1"}, "[4]": {"assay": "Antiinflammatory activity in mouse peritoneal macrophage assessed as reduction in LPS-induced IL6 production at 1 ug/ml", "format": "functional", "details": "dose 1 µg/ml"}, "[5]": {"assay": "Toxicity in Swiss albino mouse assessed as change in relative lungs weight at 5 to 1000 mg/kg, po administered for 7 days", "format": "organism-based", "details": "in vivo, 168 h, dose 5-1000 mg/kg, time 7 day"}, "[6]": {"assay": "Toxicity in Swiss albino mouse assessed as change in body weight at 300 mg/kg, po administered for 7 days (reference value: 29.35 +/- 0.57 g)", "format": "organism-based", "details": "in vivo, 168 h, time 7 day"}, "[7]": {"assay": "Hepatotoxicity in Swiss albino mouse assessed as serum protein level at 300 mg/kg, po administered for 7 days (reference value: 5.73 +/- 0.21 mg/ml)", "format": "toxicity, organism-based", "details": "in vivo, 168 h, time 7 day", "summary_of_the_method": "as §1"}, "MCF7": {"system": "MCF7", "assay": "Cytotoxicity against human MCF7 cells incubated for 72 hrs by Sulphorhodamine assay", "format": "functional, cell-based", "details": "MCF7, 72 h"}, "[8]": {"assay": "Toxicity in Swiss albino mouse assessed as cholesterol level at 1000 mg/kg, po administered for 7 days (reference value: 140.17 +/- 3.76 mg/dl)", "format": "organism-based", "details": "in vivo, 168 h, time 7 day"}, "[9]": {"assay": "Antiinflammatory activity in mouse peritoneal macrophage assessed as inhibition of LPS-induced TNFalpha production at 10 ug/ml relative to control", "format": "functional", "design": "scale not given: the % may be the effect or the level left", "details": "dose 10 µg/ml"}, "[10]": {"assay": "Toxicity in Swiss albino mouse assessed as haemoglobin level at 300 mg/kg, po administered for 7 days (reference value: 15.66 +/- 0.80 g/dl)", "format": "organism-based", "details": "in vivo, 168 h, time 7 day"}, "[11]": {"assay": "Toxicity in Swiss albino mouse assessed as change in body weight at 5 mg/kg, po administered for 7 days (reference value: 29.35 +/- 0.57 g)", "format": "organism-based", "details": "in vivo, 168 h, time 7 day"}, "[12]": {"assay": "Antiinflammatory activity in mouse peritoneal macrophage assessed as reduction in LPS-induced IL6 production at 10 ug/ml", "format": "functional", "details": "dose 10 µg/ml"}, "[13]": {"assay": "Toxicity in Swiss albino mouse assessed as change in body weight at 1000 mg/kg, po administered for 7 days (reference value: 29.35 +/- 0.57 g)", "format": "organism-based", "details": "in vivo, 168 h, time 7 day"}, "[14]": {"assay": "Toxicity in Swiss albino mouse assessed as RBC level at 300 mg/kg, po administered for 7 days (reference value: 7.13 +/- 0.40 million/mm3)", "format": "organism-based, Erythrocyte", "details": "in vivo, 168 h, time 7 day", "summary_of_the_method": "as §1"}, "[15]": {"assay": "Toxicity in Swiss albino mouse assessed as triglyceride level at 1000 mg/kg, po administered for 7 days (reference value: 136.88 +/- 3.12 mg/dl)", "format": "organism-based", "details": "in vivo, 168 h, time 7 day"}, "[16]": {"assay": "Renal toxicity in Swiss albino mouse assessed as creatinine level at 1000 mg/kg, po administered for 7 days (reference value: 0.76 +/- 0.06 mg/dl)", "format": "organism-based", "details": "in vivo, 168 h, time 7 day", "summary_of_the_method": "as §1"}, "[17]": {"assay": "Toxicity in Swiss albino mouse assessed as change in relative kidney weight at 5 to 1000 mg/kg, po administered for 7 days", "format": "organism-based", "details": "in vivo, 168 h, dose 5-1000 mg/kg, time 7 day"}, "[18]": {"assay": "Toxicity in Swiss albino mouse assessed as triglyceride level at 50 mg/kg, po administered for 7 days (reference value: 136.88 +/- 3.12 mg/dl)", "format": "organism-based", "details": "in vivo, 168 h, time 7 day"}, "[19]": {"assay": "Hepatotoxicity in Swiss albino mouse assessed as serum protein level at 5 mg/kg, po administered for 7 days (reference value: 5.73 +/- 0.21 mg/ml)", "format": "toxicity, organism-based", "details": "in vivo, 168 h, time 7 day", "summary_of_the_method": "as §1"}, "[20]": {"assay": "Renal toxicity in Swiss albino mouse assessed as creatinine level at 300 mg/kg, po administered for 7 days (reference value: 0.76 +/- 0.06 mg/dl)", "format": "organism-based", "details": "in vivo, 168 h, time 7 day", "summary_of_the_method": "as §1"}, "Homo sapiens": {"species_on_record": "Homo sapiens", "assay": "Selectivity ratio, ratio of inhibition of HDAC in human HeLa nuclear extract assessed as residual activity to inhibition of human recombinant HDAC6 assessed as residual activity", "summary_of_the_method": "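Compounds at 20 μM tested by fluorometric assay on HeLa nuclear extract (class I/II HDACs) and on human recombinant HDAC6. Residual activity is expressed relative to untreated control. Selectivity is the ratio of PanHDAC to HDAC6 residual activity: ≥7 high, 2.5–6.9 moderate, <2.5 low.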"}, "[21]": {"assay": "Hepatotoxicity in Swiss albino mouse assessed as SGPT level at 5 mg/kg, po administered for 7 days (reference value: 17.01 +/- 2.33 U/L)", "format": "toxicity, organism-based", "details": "in vivo, 168 h, time 7 day", "summary_of_the_method": "as §1"}, "[22]": {"assay": "Toxicity in Swiss albino mouse assessed as WBC level at 5 mg/kg, po administered for 7 days (reference value: 5.29 +/- 0.51 10^3/mm3)", "format": "organism-based", "details": "in vivo, 168 h, time 7 day"}, "[23]": {"assay": "Antiinflammatory activity in mouse peritoneal macrophage assessed as reduction in LPS-induced TNFalpha production at 10 ug/ml", "format": "functional", "details": "dose 10 µg/ml"}, "[24]": {"assay": "Selectivity index, ratio of IC50 for african green monkey Vero cells to IC50 for human K562 cells", "format": "toxicity", "details": "Vero cells versus K562 cells, read-out: Ratio IC50"}, "[25]": {"assay": "Hepatotoxicity in Swiss albino mouse assessed as SGOT level at 50 mg/kg, po administered for 7 days (reference value: 31.51 +/- 6.31 U/L)", "format": "toxicity, organism-based", "details": "in vivo, 168 h, time 7 day", "summary_of_the_method": "as §1"}, "[26]": {"assay": "Hepatotoxicity in Swiss albino mouse assessed as SGOT level at 5 mg/kg, po administered for 7 days (reference value: 31.51 +/- 6.31 U/L)", "format": "toxicity, organism-based", "details": "in vivo, 168 h, time 7 day", "summary_of_the_method": "as §1"}, "[27]": {"assay": "Hepatotoxicity in Swiss albino mouse assessed as albumin level at 5 mg/kg, po administered for 7 days (reference value: 4.12 +/- 0.17 g/dl)", "format": "toxicity, organism-based", "details": "in vivo, 168 h, time 7 day", "summary_of_the_method": "as §1"}, "[28]": {"assay": "Renal toxicity in Swiss albino mouse assessed as creatinine level at 50 mg/kg, po administered for 7 days (reference value: 0.76 +/- 0.06 mg/dl)", "format": "organism-based", "details": "in vivo, 168 h, time 7 day", "summary_of_the_method": "as §1"}, "[29]": {"assay": "Toxicity in Swiss albino mouse assessed as RBC level at 50 mg/kg, po administered for 7 days (reference value: 7.13 +/- 0.40 million/mm3)", "format": "organism-based, Erythrocyte", "details": "in vivo, 168 h, time 7 day", "summary_of_the_method": "as §1"}, "[30]": {"assay": "Toxicity in Swiss albino mouse assessed as change in absolute liver weight at 5 to 1000 mg/kg, po administered for 7 days", "format": "organism-based", "details": "in vivo, 168 h, dose 5-1000 mg/kg, time 7 day"}, "[31]": {"assay": "Toxicity in Swiss albino mouse assessed as change in absolute spleen weight at 5 to 1000 mg/kg, po administered for 7 days", "format": "organism-based", "details": "in vivo, 168 h, dose 5-1000 mg/kg, time 7 day"}, "[32]": {"assay": "Toxicity in Swiss albino mouse assessed as WBC level at 50 mg/kg, po administered for 7 days (reference value: 5.29 +/- 0.51 10^3/mm3)", "format": "organism-based", "details": "in vivo, 168 h, time 7 day"}, "MDA-MB-231": {"system": "MDA-MB-231", "assay": "Cytotoxicity against human MDA-MB-231 cells incubated for 72 hrs by Sulphorhodamine assay", "format": "functional, cell-based", "details": "MDA-MB-231, 72 h"}},
  "data": [
    {"smiles": "COc1cc(C2/C(=C/c3ccc(/C=C/C(=O)NO)cc3)C(=O)c3cc(OC)c(OC)c(OC)c32)cc(OC)c1OC", "note": "(stereo unspecified)", "values": [
      {"measurement": "Activity", "setting": "[1]", "result": 8.53, "unit": "million/mm3"},
      {"measurement": "IC50", "setting": "K562", "result": 3.27, "unit": "µM"},
      {"measurement": "Activity", "setting": "[2]", "result": "Non-Toxic"},
      {"measurement": "Activity", "setting": "[3]", "result": 29.93, "unit": "U/L"},
      {"measurement": "Activity", "setting": "[4]", "result": 2617.2, "unit": "pg/mL"},
      {"measurement": "Activity", "setting": "[5]", "result": "Non-Toxic"},
      {"measurement": "Activity", "setting": "[6]", "result": 30.22, "unit": "g"},
      {"measurement": "Activity", "setting": "[7]", "result": 5.45, "unit": "mg/mL"},
      {"measurement": "IC50", "setting": "MCF7", "result": "> 100", "unit": "µM"},
      {"measurement": "Activity", "setting": "[8]", "result": 157.22, "unit": "mg/dL"},
      {"measurement": "Activity", "setting": "[9]", "result": 29.22, "unit": "%"},
      {"measurement": "Activity", "setting": "[10]", "result": 16.77, "unit": "g/dL"},
      {"measurement": "Activity", "setting": "[11]", "result": 28.17, "unit": "g"},
      {"measurement": "Activity", "setting": "[12]", "result": 2199.42, "unit": "pg/mL"},
      {"measurement": "Activity", "setting": "[13]", "result": 27.43, "unit": "g"},
      {"measurement": "Activity", "setting": "[14]", "result": 8.48, "unit": "million/mm3"},
      {"measurement": "Activity", "setting": "[15]", "result": 130.21, "unit": "mg/dL"},
      {"measurement": "Activity", "setting": "[16]", "result": 0.74, "unit": "mg/dL"},
      {"measurement": "Activity", "setting": "[17]", "result": "Non-Toxic"},
      {"measurement": "Activity", "setting": "[18]", "result": 129.78, "unit": "mg/dL"},
      {"measurement": "Activity", "setting": "[19]", "result": 5.44, "unit": "mg/mL"},
      {"measurement": "Activity", "setting": "[20]", "result": 0.64, "unit": "mg/dL"},
      {"measurement": "Ratio", "setting": "Homo sapiens", "result": "< 0.5"},
      {"measurement": "Activity", "setting": "[21]", "result": 16.79, "unit": "U/L"},
      {"measurement": "Activity", "setting": "[22]", "result": "5.01 10^3/mm3"},
      {"measurement": "Activity", "setting": "[23]", "result": 872.08, "unit": "pg/mL"},
      {"measurement": "selectivity ratio", "setting": "[24]", "result": 30.7},
      {"measurement": "Activity", "setting": "[25]", "result": 33.67, "unit": "U/L"},
      {"measurement": "Activity", "setting": "[26]", "result": 28.87, "unit": "U/L"},
      {"measurement": "Activity", "setting": "[27]", "result": 4.34, "unit": "g/dL"},
      {"measurement": "Activity", "setting": "[28]", "result": 0.69, "unit": "mg/dL"},
      {"measurement": "Activity", "setting": "[29]", "result": 8.82, "unit": "million/mm3"},
      {"measurement": "Activity", "setting": "[30]", "result": "Non-Toxic"},
      {"measurement": "Activity", "setting": "[31]", "result": "Non-Toxic"},
      {"measurement": "Activity", "setting": "[32]", "result": "4.34 10^3/mm3"},
      {"measurement": "IC50", "setting": "MDA-MB-231", "result": 360, "unit": "nM"}
    ]}
  ]
}
